According to ChEMBL document CHEMBL1129508, “Betulinic acid derivatives: a new class of specific inhibitors of human immunodeficiency virus type 1 entry” (J Med Chem, 1996):

Experiments:
[1] = system: Human immunodeficiency virus 1; assay: Inhibitory activity tested against the HIV-1 in CEM cells; assay type: functional, organism-based; conditions: Human immunodeficiency virus 1, CCRF-CEM
Procedure, shortened: (§1)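 HIV-1-induced cytopathicity in CEM 4 or MT-4 cell cultures was assessed by counting viable cells after MTT (3-(4,5-dimethylthiazol-2-yl)-2,5-diphenyltetrazolium bromide) staining. IC50 is the concentration that inhibits cytopathicity by 50%. For routine testing, the highest concentration was generally 3 µM, because solubility was limited above 10 µM.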

[2] = system: Human immunodeficiency virus 1; assay: Inhibitory activity tested against the HIV-1 in MT-4 cells; assay type: functional, organism-based; conditions: Human immunodeficiency virus 1, MT4; procedure, shortened: as §1
CCRF-CEM = assay: Inhibitory activity against the HIV-1 in CEM cells; assay type: functional, cell-based; conditions: Homo sapiens; procedure, shortened: as §1

SMILES	IC50 [1] [nM]	IC50 [2] [nM]	IC50 (CCRF-CEM) [nM]
C=C(C)[C@@H]1CC[C@]2(C(=O)NCCCCCCCC(=O)N[C@@H](CC(N)=O)C(=O)O)CC[C@]3(C)[C@H](CCC4[C@@]5(C)CC[C@H](O)C(C)(C)[C@@H]5CC[C@]43C)[C@@H]12 (stereo not given in full)	950		
C=C(C)[C@@H]1CC[C@]2(C(=O)NCCCCCCCC(=O)N[C@@H](CC(C)C)[C@H](O)CC(=O)O)CC[C@]3(C)[C@H](CCC4[C@@]5(C)CC[C@H](O)C(C)(C)[C@@H]5CC[C@]43C)[C@@H]12 (stereo not given in full)	50	44	
C=C(C)[C@@H]1CC[C@]2(C(=O)NCCCCCCCC(=O)NC(C)(C)C(=O)O)CC[C@]3(C)[C@H](CCC4[C@@]5(C)CC[C@H](O)C(C)(C)[C@@H]5CC[C@]43C)[C@@H]12 (stereo not given in full)	133	89	
C=C(C)[C@@H]1CC[C@]2(C(=O)NCCCCCCCC(=O)N[C@@H](Cc3ccccc3)[C@@H](O)CC(=O)O)CC[C@]3(C)[C@H](CCC4[C@@]5(C)CC[C@H](O)C(C)(C)[C@@H]5CC[C@]43C)[C@@H]12 (stereo not given in full)	130	33	
C=C(C)[C@@H]1CC[C@]2(C(=O)NCCCCCCCNC(=O)c3ccc(C(=O)O)cc3)CC[C@]3(C)[C@H](CCC4[C@@]5(C)CC[C@H](O)C(C)(C)[C@@H]5CC[C@]43C)[C@@H]12 (stereo not given in full)	110	22	
C=C(C)[C@@H]1CC[C@]2(C(=O)NCCCCCCCC(=O)N[C@@H](CCCCN)C(=O)O)CC[C@]3(C)[C@H](CCC4[C@@]5(C)CC[C@H](O)C(C)(C)[C@@H]5CC[C@]43C)[C@@H]12 (stereo not given in full)	10000		
Cc1ccnc2c1NC(=O)c1cccnc1N2C1CC1 [NEVIRAPINE]			84
C=C(C)[C@@H]1CC[C@]2(C(=O)NCCCCCCCCCCCC(=O)O)CC[C@]3(C)[C@H](CCC4[C@@]5(C)CC[C@H](O)C(C)(C)[C@@H]5CC[C@]43C)[C@@H]12 (stereo not given in full)	550	250	
C=C(C)[C@@H]1CC[C@]2(C(=O)NCCCCCCCC(=O)O)CC[C@]3(C)[C@H](CCC4[C@@]5(C)CC[C@H](O)C(C)(C)[C@@H]5CC[C@]43C)[C@@H]12 (stereo not given in full)	750	465	
C=C(C)[C@@H]1CC[C@]2(C(=O)NCCCCCCCC(=O)Nc3ccc(C(=O)O)cc3)CC[C@]3(C)[C@H](CCC4[C@@]5(C)CC[C@H](O)C(C)(C)[C@@H]5CC[C@]43C)[C@@H]12 (stereo not given in full)	70	26	
C=C(C)[C@@H]1CC[C@]2(C(=O)NCCCCCCCC(=O)NC(CC(=O)O)C(F)(F)F)CC[C@]3(C)[C@H](CCC4[C@@]5(C)CC[C@H](O)C(C)(C)[C@@H]5CC[C@]43C)[C@@H]12 (stereo not given in full)	155		
C=C(C)[C@@H]1CC[C@]2(C(=O)NCCCCCCCC(=O)N[C@@H](CC(C)C)[C@@H](O)CC(=O)O)CC[C@]3(C)[C@H](CCC4[C@@]5(C)CC[C@H](O)C(C)(C)[C@@H]5CC[C@]43C)[C@@H]12 (stereo not given in full)	50	40	
C=C(C)[C@@H]1CC[C@]2(C(=O)NCCCCCCCC(=O)N(C)CC(=O)O)CC[C@]3(C)[C@H](CCC4[C@@]5(C)CC[C@H](O)C(C)(C)[C@@H]5CC[C@]43C)[C@@H]12 (stereo not given in full)	250	333	
C=C(C)[C@@H]1CC[C@]2(C(=O)NCCCCCCCC(=O)N3CCCC(C(=O)O)C3)CC[C@]3(C)[C@H](CCC4[C@@]5(C)CC[C@H](O)C(C)(C)[C@@H]5CC[C@]43C)[C@@H]12 (stereo not given in full)	185		
C=C(C)[C@@H]1CC[C@]2(C(=O)NCCCCCCCNC(=O)c3ccccc3C(=O)O)CC[C@]3(C)[C@H](CCC4[C@@]5(C)CC[C@H](O)C(C)(C)[C@@H]5CC[C@]43C)[C@@H]12 (stereo not given in full)	1800		
C=C(C)[C@@H]1CC[C@]2(C(=O)NCCCCCCCC(=O)N[C@@H](Cc3ccccc3)C(=O)O)CC[C@]3(C)[C@H](CCC4[C@@]5(C)CC[C@H](O)C(C)(C)[C@@H]5CC[C@]43C)[C@@H]12 (stereo not given in full)	2000		
C=C(C)[C@@H]1CC[C@]2(C(=O)NCCCCCCCC(=O)N3CCC[C@H]3C(=O)O)CC[C@]3(C)[C@H](CCC4[C@@]5(C)CC[C@H](O)C(C)(C)[C@@H]5CC[C@]43C)[C@@H]12 (stereo not given in full)	640	58	
C=C(C)[C@@H]1CC[C@]2(C(=O)NCCCCCCCC(=O)Nc3cccc(C(=O)O)c3)CC[C@]3(C)[C@H](CCC4[C@@]5(C)CC[C@H](O)C(C)(C)[C@@H]5CC[C@]43C)[C@@H]12 (stereo not given in full)	80		
C=C(C)[C@@H]1CC[C@]2(C(=O)NCCCCCCCNC(=O)c3cccc(C(=O)O)c3)CC[C@]3(C)[C@H](CCC4[C@@]5(C)CC[C@H](O)C(C)(C)[C@@H]5CC[C@]43C)[C@@H]12 (stereo not given in full)	105	40	
C=C(C)[C@@H]1CC[C@]2(C(=O)NCCCCCCCC(=O)NC(CC(=O)O)c3ccccc3)CC[C@]3(C)[C@H](CCC4[C@@]5(C)CC[C@H](O)C(C)(C)[C@@H]5CC[C@]43C)[C@@H]12 (stereo not given in full)	85	47	
C=C(C)[C@@H]1CC[C@]2(C(=O)NCCCCCCCC(=O)N[C@@H](CC(=O)O)C(=O)O)CC[C@]3(C)[C@H](CCC4[C@@]5(C)CC[C@H](O)C(C)(C)[C@@H]5CC[C@]43C)[C@@H]12 (stereo not given in full)	18000		

Other lines, results leading:

IC50 [1] [nM]	IC50 [2] [nM]	IC50 (CCRF-CEM) [nM]	SMILES
250	250		C=C(C)[C@@H]1CC[C@]2(C(=O)NCCCCCCCC(=O)N[C@@H](CO)C(=O)O)CC[C@]3(C)[C@H](CCC4[C@@]5(C)CC[C@H](O)C(C)(C)[C@@H]5CC[C@]43C)[C@@H]12 (stereo not given in full)
230	443		C=C(C)[C@@H]1CC[C@]2(C(=O)NCCCCCCCCCCC(=O)O)CC[C@]3(C)[C@H](CCC4[C@@]5(C)CC[C@H](O)C(C)(C)[C@@H]5CC[C@]43C)[C@@H]12 (stereo not given in full)
130			C=C(C)[C@@H]1CC[C@]2(C(=O)NCCCCCCCC(=O)NC(C)CC(=O)O)CC[C@]3(C)[C@H](CCC4[C@@]5(C)CC[C@H](O)C(C)(C)[C@@H]5CC[C@]43C)[C@@H]12 (stereo not given in full)
52	85		C=C(C)[C@@H]1CC[C@]2(C(=O)NCCCCCCCC(=O)N[C@H](CCC(=O)O)CC(C)C)CC[C@]3(C)[C@H](CCC4[C@@]5(C)CC[C@H](O)C(C)(C)[C@@H]5CC[C@]43C)[C@@H]12 (stereo not given in full)
61			C=C(C)[C@@H]1CC[C@]2(C(=O)NCCCCCCCC(=O)NCCCCC(=O)O)CC[C@]3(C)[C@H](CCC4[C@@]5(C)CC[C@H](O)C(C)(C)[C@@H]5CC[C@]43C)[C@@H]12 (stereo not given in full)
95			C=C(C)[C@@H]1CC[C@]2(C(=O)NCCCCCCCC(=O)NC(F)CC(=O)O)CC[C@]3(C)[C@H](CCC4[C@@]5(C)CC[C@H](O)C(C)(C)[C@@H]5CC[C@]43C)[C@@H]12 (stereo not given in full)
200	33		C=C(C)[C@@H]1CC[C@]2(C(=O)NCCCCCCCC(=O)NCC(O)CC(=O)O)CC[C@]3(C)[C@H](CCC4[C@@]5(C)CC[C@H](O)C(C)(C)[C@@H]5CC[C@]43C)[C@@H]12 (stereo not given in full)
92	62		C=C(C)[C@@H]1CC[C@]2(C(=O)NCCCCCCCC(=O)N[C@@H](C)C(=O)O)CC[C@]3(C)[C@H](CCC4[C@@]5(C)CC[C@H](O)C(C)(C)[C@@H]5CC[C@]43C)[C@@H]12 (stereo not given in full)
		4500	C=C(C)[C@@H]1CC[C@]2(C(=O)NCCCCC(=O)NCCCCC(=O)O)CC[C@]3(C)[C@H](CCC4[C@@]5(C)CC[C@H](O)C(C)(C)[C@@H]5CC[C@]43C)[C@@H]12 (stereo not given in full)
420	3400		C=C(C)[C@@H]1CC[C@]2(C(=O)NCCCCCCCCC(=O)O)CC[C@]3(C)[C@H](CCC4[C@@]5(C)CC[C@H](O)C(C)(C)[C@@H]5CC[C@]43C)[C@@H]12 (stereo not given in full)
1900			C=C(C)[C@@H]1CC[C@]2(C(=O)NCCCCCCCC(=O)N[C@H](CO)C(=O)O)CC[C@]3(C)[C@H](CCC4[C@@]5(C)CC[C@H](O)C(C)(C)[C@@H]5CC[C@]43C)[C@@H]12 (stereo not given in full)
100	94		C=C(C)[C@@H]1CC[C@]2(C(=O)NCCCCCCCC(=O)NCCC(=O)O)CC[C@]3(C)[C@H](CCC4[C@@]5(C)CC[C@H](O)C(C)(C)[C@@H]5CC[C@]43C)[C@@H]12 (stereo not given in full)
44	129		C=C(C)[C@@H]1CC[C@]2(C(=O)NCCCCCCCC(=O)NCCCC(=O)O)CC[C@]3(C)[C@H](CCC4[C@@]5(C)CC[C@H](O)C(C)(C)[C@@H]5CC[C@]43C)[C@@H]12 (stereo not given in full)
20			C=C(C)[C@@H]1CC[C@]2(C(=O)NCCCCCCCNC(=O)CCCC(=O)O)CC[C@]3(C)[C@H](CCC4[C@@]5(C)CC[C@H](O)C(C)(C)[C@@H]5CC[C@]43C)[C@@H]12 (stereo not given in full)
		4500	C=C(C)[C@@H]1CC[C@]2(C(=O)NCCCCCCC(=O)NCCC(=O)O)CC[C@]3(C)[C@H](CCC4[C@@]5(C)CC[C@H](O)C(C)(C)[C@@H]5CC[C@]43C)[C@@H]12 (stereo not given in full)
95	53		C=C(C)[C@@H]1CC[C@]2(C(=O)NCCCCCCCNC(=O)CCC(=O)O)CC[C@]3(C)[C@H](CCC4[C@@]5(C)CC[C@H](O)C(C)(C)[C@@H]5CC[C@]43C)[C@@H]12 (stereo not given in full)
600	420		C=C(C)[C@@H]1CC[C@]2(C(=O)NCCCCCCCCCC(=O)O)CC[C@]3(C)[C@H](CCC4[C@@]5(C)CC[C@H](O)C(C)(C)[C@@H]5CC[C@]43C)[C@@H]12 (stereo not given in full)
50	34		C=C(C)[C@@H]1CC[C@]2(C(=O)NCCCCCCCNC(=O)CC(=O)O)CC[C@]3(C)[C@H](CCC4[C@@]5(C)CC[C@H](O)C(C)(C)[C@@H]5CC[C@]43C)[C@@H]12 (stereo not given in full)
130			C=C(C)[C@@H]1CC[C@]2(C(=O)NCCCCCCCC(=O)NCC(C)C(=O)O)CC[C@]3(C)[C@H](CCC4[C@@]5(C)CC[C@H](O)C(C)(C)[C@@H]5CC[C@]43C)[C@@H]12 (stereo not given in full)
150	156		C=C(C)[C@@H]1CC[C@]2(C(=O)NCCCCCCCC(=O)NCC(=O)O)CC[C@]3(C)[C@H](CC[C@@H]4[C@@]5(C)CC[C@H](O)C(C)(C)[C@@H]5CC[C@]43C)[C@@H]12
